# Unmarked numbers belong to inactive results.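 Rule for the calls: active = curve reaches 10% of the strong reference activator's caspase signal at or below the top valid tested dose; inactive = signal moves in the opposite direction, or the rest.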
# Assay: caspase activation in unprimed MEWO cells, dose response, counter-screen for A1 inhibitor project, cell-based, luminescence, dry powder, set 2 (AID 504354)
# Conditions: caspase-Glo luminescence, 3 h, at 16 µM, hits give high values
# Method in brief: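 Test system: unprimed MEWO cell line expressing A1 / Quantity: 2500 cells/well / Evaluation: caspase activity / Incubation: 3 h compound treatment at 37 °C, 1 h reagent at RT / Doses: compound delivered into wells by pin transfer / Detection: CaspaseGlo luminescence / Buffer or medium: RPMI-1640 growth medium with 10% FBS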
smiles,measurement,value
C/C1=C/C(=O)O[C@@H]2C[C@@H](CC[C@H](C)/C=C\CC1)O[C@@](O)(C1CSC(=O)N1)C2 (stereo partly specified),caspase activation,2.23%

# Reference: PubChem BioAssay AID504354 (Broad Institute, 2011)
